Values after ≈ are worked out from the molar mass of the structure shown.
How the values were obtained:
Fusarium oxysporum [1] = test: Fungicidal activity against Fusarium oxysporum assessed as mycelium growth inhibition by mycelium growth rate method; format: functional, organism-based
Outline: (§1)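 EC50 was calculated by the […] from in vitro growth-rate inhibition ratios. Inhibition (%) = (D1 − D2)/D1 × 100, taken from mean mycelial diameters of the blank (D1) and the treated plates (D2) once mycelia had grown completely. Fenpiclonil served as control.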

Mycosphaerella arachidis [2] = test: Fungicidal activity against Mycosphaerella arachidis assessed as mycelium growth inhibition at 50 ug/mL by mycelium growth rate method; format: functional; details: read-out: GI
Outline: (§2)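 In vitro mycelium growth rate method, with fenpiclonil as control. Compounds were tested at 50, 20 and 10 μg mL-1. Mycelial diameters were measured once the mycelia had grown completely. Inhibition (%) = (D1 − D2)/D1 × 100, where D1 is the mean mycelial diameter in the blank and D2 is the mean diameter with compound.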

Fusarium oxysporum [3] = test: Fungicidal activity against Fusarium oxysporum assessed as mycelium growth inhibition at 50 ug/mL by mycelium growth rate method; format: functional; details: read-out: GI; outline: as §2
Alternaria solani [4] = test: Fungicidal activity against Alternaria solani assessed as mycelium growth inhibition at 50 ug/mL by mycelium growth rate method; format: functional; details: read-out: GI; outline: as §2
[5] = tested on: Botryosphaeria berengeriana; test: Fungicidal activity against Botryosphaeria berengeriana assessed as mycelium growth inhibition at 50 ug/mL by mycelium growth rate method; format: functional; details: read-out: GI; outline: as §2
Fusarium graminearum [6] = test: Fungicidal activity against Fusarium graminearum assessed as mycelium growth inhibition at 50 ug/mL by mycelium growth rate method; format: functional; details: read-out: GI; outline: as §2
Fusarium graminearum [7] = test: Fungicidal activity against Fusarium graminearum assessed as mycelium growth inhibition by mycelium growth rate method; format: functional, organism-based; outline: as §1
Alternaria solani [8] = test: Fungicidal activity against Alternaria solani assessed as mycelium growth inhibition by mycelium growth rate method; format: functional, organism-based; outline: as §1
[9] = tested on: Botryosphaeria berengeriana; test: Fungicidal activity against Botryosphaeria berengeriana assessed as mycelium growth inhibition by mycelium growth rate method; format: functional, organism-based; outline: as §1
Mycosphaerella arachidis [10] = test: Fungicidal activity against Mycosphaerella arachidis assessed as mycelium growth inhibition by mycelium growth rate method; format: functional, organism-based; outline: as §1
Fusarium graminearum [11] = test: Fungicidal activity against Fusarium graminearum assessed as mycelium growth inhibition at 10 ug/mL by mycelium growth rate method; format: functional; details: read-out: GI; outline: as §2
Mycosphaerella arachidis [12] = test: Fungicidal activity against Mycosphaerella arachidis assessed as mycelium growth inhibition at 10 ug/mL by mycelium growth rate method; format: functional; details: read-out: GI; outline: as §2
[13] = tested on: Botryosphaeria berengeriana; test: Fungicidal activity against Botryosphaeria berengeriana assessed as mycelium growth inhibition at 10 ug/mL by mycelium growth rate method; format: functional; details: read-out: GI; outline: as §2
Mycosphaerella arachidis [14] = test: Fungicidal activity against Mycosphaerella arachidis assessed as mycelium growth inhibition at 20 ug/mL by mycelium growth rate method; format: functional; details: read-out: GI; outline: as §2
Fusarium oxysporum [15] = test: Fungicidal activity against Fusarium oxysporum assessed as mycelium growth inhibition at 10 ug/mL by mycelium growth rate method; format: functional; details: read-out: GI; outline: as §2
Fusarium graminearum [16] = test: Fungicidal activity against Fusarium graminearum assessed as mycelium growth inhibition at 20 ug/mL by mycelium growth rate method; format: functional; details: read-out: GI; outline: as §2
Alternaria solani [17] = test: Fungicidal activity against Alternaria solani assessed as mycelium growth inhibition at 10 ug/mL by mycelium growth rate method; format: functional; details: read-out: GI; outline: as §2
[18] = tested on: Botryosphaeria berengeriana; test: Fungicidal activity against Botryosphaeria berengeriana assessed as mycelium growth inhibition at 20 ug/mL by mycelium growth rate method; format: functional; details: read-out: GI; outline: as §2
Alternaria solani [19] = test: Fungicidal activity against Alternaria solani assessed as mycelium growth inhibition at 20 ug/mL by mycelium growth rate method; format: functional; details: read-out: GI; outline: as §2
Fusarium oxysporum [20] = test: Fungicidal activity against Fusarium oxysporum assessed as mycelium growth inhibition at 20 ug/mL by mycelium growth rate method; format: functional; details: read-out: GI; outline: as §2

| Compound | EC50 (Fusarium oxysporum [1]) [µg/mL] | inhibition of growth at 50 µg/mL (Mycosphaerella arachidis [2]) [%] | inhibition of growth at 50 µg/mL (Fusarium oxysporum [3]) [%] | inhibition of growth at 50 µg/mL (Alternaria solani [4]) [%] | inhibition of growth at 50 µg/mL [5] [%] | inhibition of growth at 50 µg/mL (Fusarium graminearum [6]) [%] | EC50 (Fusarium graminearum [7]) [µg/mL] | EC50 (Alternaria solani [8]) [µg/mL] | EC50 [9] [µg/mL] | EC50 (Mycosphaerella arachidis [10]) [µg/mL] | inhibition of growth at 10 µg/mL (Fusarium graminearum [11]) [%] | inhibition of growth at 10 µg/mL (Mycosphaerella arachidis [12]) [%] | inhibition of growth at 10 µg/mL [13] [%] | inhibition of growth at 20 µg/mL (Mycosphaerella arachidis [14]) [%] | inhibition of growth at 10 µg/mL (Fusarium oxysporum [15]) [%] | inhibition of growth at 20 µg/mL (Fusarium graminearum [16]) [%] | inhibition of growth at 10 µg/mL (Alternaria solani [17]) [%] | inhibition of growth at 20 µg/mL [18] [%] | inhibition of growth at 20 µg/mL (Alternaria solani [19]) [%] | inhibition of growth at 20 µg/mL (Fusarium oxysporum [20]) [%] |
| --- | --- | --- | --- | --- | --- | --- | --- | --- | --- | --- | --- | --- | --- | --- | --- | --- | --- | --- | --- | --- |
| N#Cc1c[nH]cc1-c1cccc(Cl)c1Cl [FENPICLONIL] | > 50 | 100 | 18 | 100 | 100 | 100 | – | – | – | – | – | – | – | – | – | – | – | – | – | – |
| O=[N+]([O-])c1cc([N+](=O)[O-])c(-c2ccsc2)cc1F | 4.42 (≈ 16.5 µM) | 100 | 100 | 68 | 100 | 100 | 27.5 (≈ 103 µM) | 25.2 (≈ 94 µM) | 4.41 (≈ 16.4 µM) | 7.16 (≈ 26.7 µM) | – | – | – | – | – | – | – | – | – | – |
| O=[N+]([O-])c1cc(F)ccc1-c1ccsc1 | – | 0 | 75 | 55 | 80 | 39 | – | – | – | – | 8 | 0 | 0 | 0 | 0 | 30 | 10 | 20 | 35 | 50 |
| O=[N+]([O-])c1cc(F)ccc1-c1ccsc1[N+](=O)[O-] | – | 16 | 17 | 48 | 14 | 0 | – | – | – | – | 0 | 0 | 0 | 0 | 0 | 0 | 9 | 4 | 25 | 7 |
| O=[N+]([O-])c1cc(-c2c(Cl)cc(Cl)c(Cl)c2[N+](=O)[O-])cs1 | – | 35 | 4 | 34 | 24 | 0 | – | – | – | – | 0 | 5 | 0 | 20 | 0 | 0 | 17 | 10 | 26 | 0 |
| O=[N+]([O-])c1cc(Cl)cc(Cl)c1-c1ccsc1 | – | 25 | 87 | 60 | 82 | 39 | – | – | – | – | 8 | 0 | 42 | 18 | 56 | 26 | 20 | 72 | 55 | 81 |
| O=[N+]([O-])c1cc(Cl)ccc1-c1ccsc1[N+](=O)[O-] | – | 0 | 17 | 9 | 25 | 0 | – | – | – | – | 0 | 0 | 0 | 0 | 0 | 0 | 0 | 10 | 0 | 0 |
| O=[N+]([O-])c1c(Cl)c(Cl)cc(Cl)c1-c1ccsc1 | > 50 | 50 | 36 | 49 | 90 | 47 | > 50 | > 50 | 36.7 (≈ 119 µM) | > 50 | – | – | – | – | – | – | – | – | – | – |
| O=[N+]([O-])c1sccc1-c1c(Cl)cc(Cl)c(Cl)c1[N+](=O)[O-] | – | 40 | 22 | 34 | 40 | 0 | – | – | – | – | 0 | 5 | 0 | 25 | 0 | 0 | 0 | 13 | 26 | 0 |
| O=[N+]([O-])c1cc(F)c(Cl)cc1-c1ccsc1 | – | 25 | 87 | 60 | 80 | 47 | – | – | – | – | 0 | 0 | 64 | 18 | 18 | 30 | 0 | 74 | 35 | 43 |
| O=[N+]([O-])c1cc(F)c(Cl)cc1-c1ccsc1[N+](=O)[O-] | – | 18 | 39 | 61 | 42 | 20 | – | – | – | – | 0 | 0 | 12 | 5 | 14 | 4 | 48 | 36 | 54 | 28 |
| O=[N+]([O-])c1cc(Cl)cc(Cl)c1-c1ccsc1[N+](=O)[O-] | – | 27 | 28 | 38 | 27 | 0 | – | – | – | – | 0 | 0 | 2 | 11 | 10 | 0 | 16 | 17 | 32 | 14 |

Reference: ChEMBL document CHEMBL3045952, “Design, synthesis, and fungicidal activity of novel analogues of pyrrolnitrin” (J Agric Food Chem, 2009)
